Data set [1] has as its target Glutamate receptor ionotropic, NMDA 1 (Rattus norvegicus, UniProt P35439). As to the kind of experiment: Binding affinity towards NMDA receptor to displace [3H]L-689,560 from rat cortical membranes.
Data set [2] can be described thus: pKa value was determined. The data set is classed as physicochemical.
Data set [3] is filed under the species Rattus norvegicus. As to the kind of experiment: In vitro evaluation to antagonize NMDA responses in rat cortical slice preparation. It counts as functional. In outline: (§1)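 Rat cortical slice preparation. Apparent Kb was calculated from the rightward shift of the agonist (NMDA or AMPA) concentration-response curve produced by the antagonist. Values are means of three determinations.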

Data set [4] concerns Mus musculus. As to the kind of experiment: In vivo evaluation to protect DBA/2 mice against audiogenic seizure at 50 mg/kg ip 30 min prior to noise stimulation; 0 out of 8 mouse effected. It counts as functional. As to conditions: route intraperitoneal.
For data set [5], the system named is Mus musculus. In words: In vivo evaluation to protect DBA/2 mice against audiogenic seizure at 100 mg/kg ip 30 min prior to noise stimulation; 0 out of 8 mouse effected. As to conditions: route intraperitoneal. It counts as functional.
For data set [6], the species on record is Rattus norvegicus. As to the kind of experiment: In vitro evaluation to antagonize AMPA responses in rat cortical slice preparation. It counts as functional. In outline:
as §1

The test system of data set [7] is Mus musculus. In words: In vivo evaluation to protect DBA/2 mice against audiogenic seizure ip 30 min prior to noise stimulation. The data set is classed as functional. In outline:
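DBA/2 mice dosed intraperitoneally 30 min before noise stimulation and scored for protection against audiogenic seizure. Results are reported as ED50 (mg/kg) or as number protected/number tested at a single dose (50, 75 or 100 mg/kg, groups of 8).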

In data set [8] the test system is Mus musculus. As to the kind of experiment: In vivo evaluation to protect DBA/2 mice against audiogenic seizure at 75 mg/kg ip 30 min prior to noise stimulation; 2 out of 8 mouse effected. It counts as functional. As to conditions: route intraperitoneal.
The nature of data set [9]: pKa value was determined; Value ranges from 5-6. It counts as physicochemical.

The term IC50 denotes the concentration at which inhibition is half-maximal. Low readings indicate greater potency, high ones weaker potency. Consider `COC(=O)CC1c2ccccc2NC(=O)C1[N+](=O)[O-]` (stereo not given), for which the concentration for half-maximal inhibition (IC50) in data set [1] is 28.6 µM.
The pKa is the negative logarithm of the acid dissociation constant. A low value points to a stronger acid or weaker base. `COC(=O)CC1c2ccc(Cl)cc2NC(=O)C1S(=O)(=O)c1ccc([N+](=O)[O-])cc1` (stereo not given) displayed a concentration for half-maximal inhibition (IC50) in data set [1] of over 100 µM. In addition, the pKa in [2] was determined as 9.9.
The corresponding values for `COC(=O)CC1c2ccc(Cl)cc2NC(=O)C1C(=O)c1ccccc1` (stereo not given) are over 100 µM and about 9.
In turn, `CN(C(=O)CC1c2ccc(Cl)cc2NC(=O)C1[N+](=O)[O-])c1ccccc1` (stereo not given) gave a Kb in [3] of over 10 µM. The molecule also returned a Protected in data set [4] of 0. Also, the concentration for half-maximal inhibition (IC50) in data set [1] came out at 1.84 µM.
`O=C(CC1c2ccc(Cl)cc2NC(=O)C1[N+](=O)[O-])Nc1ccccc1` (stereo not given) had a Kb in data set [3] of over 10 µM. The molecule also gave a half-inhibitory concentration (IC50) in data set [1] of 7.43 µM.
On to `COC(=O)CC1c2ccc(Cl)cc2NC(=O)C1S(=O)(=O)c1ccccc1` (stereo not given), for which, in data set [1], the half-maximal inhibitory concentration (IC50) is over 100 µM. Besides, in [2], the pKa was determined as 10.8.
In data set [3], `CN(C)C(=O)CC1c2ccc(Cl)cc2NC(=O)C1[N+](=O)[O-]` (stereo not given) gave a Kb of 22.2 µM. Further, the Protected in [5] was found to be 0.
In [1], `COC(=O)CC1c2ccc(Cl)cc2NC(=O)C1C#N` (stereo not given) registered an IC50 of 12 µM. The pKa in data set [2] turned out to be 10.2.
`CCOC(=O)CC1c2ccc(Cl)cc2NC(=O)C1[N+](=O)[O-]` (stereo not given): the Kb in [3] came out at 8.1 µM. The IC50 in [1] came out at 2.23 µM.
The ED50 is the midpoint of the dose-response relation. Take `O=C1Nc2cc(Cl)ccc2CC1[N+](=O)[O-]` (stereo not given): the Kb was found to be 9.2 µM in [6] and 6.7 µM in data set [3]. For the same molecule, the IC50 in [1] came out at 0.414 µM. Further, the ED50 in [7] came to 13.2 mg/kg.
In the case of `COC(=O)Cc1c(C(=O)OC)c(O)nc2cc(Cl)ccc12`, the IC50 in data set [1] was over 100 µM.
In turn, `COC(=O)CC1c2ccc(Cl)cc2NC(=O)C1C(=O)OC` (stereo not given) showed an IC50 in data set [1] of over 100 µM. In addition, in data set [2], the pKa was over 11.
In turn, `O=C(CC1c2ccc(Cl)cc2NC(=O)C1[N+](=O)[O-])NCc1ccccc1` (stereo not given) registered a Protected in [5] of 0. The molecule also yielded a concentration for half-maximal inhibition (IC50) in [1] of 2.53 µM.
Molecule `COC(=O)CC1CC(=O)Nc2cc(Cl)ccc21` (stereo not given) returned an IC50 in [1] of over 100 µM.
In the case of `CNC(=O)CC1c2ccc(Cl)cc2NC(=O)C1[N+](=O)[O-]` (stereo not given), the Kb in [3] is given as over 30. In [1], this molecule came in with a half-inhibitory concentration (IC50) of 12.4 µM.
Turning to `COC(=O)CC1c2ccc(Cl)cc2NC(=O)C1[N+](=O)[O-]` (stereo not given), the values for the Kb in [6] and in data set [3] were 139 µM and 7 µM, respectively. The Protected in data set [8] worked out at 2. This molecule showed an IC50 in [1] of 1.32 µM. Further, the pKa in data set [9] was about 5.
For the molecule `Cc1noc(CC2c3ccc(Cl)cc3NC(=O)C2[N+](=O)[O-])n1` (stereo not given), the Kb in data set [3] worked out at 25.9 µM. The same molecule gave a Protected in data set [5] of 0. This molecule also gave a half-maximal inhibitory concentration (IC50) in data set [1] of 5.59 µM.
`COC(=O)CC1c2ccc(Cl)cc2NC(=O)C1S(C)(=O)=O` (stereo not given) yielded a 50% inhibitory concentration (IC50) in data set [1] of over 100 µM. This molecule registered a pKa in [2] of over 11.
